PubChem BioAssay AID1381 (University of Pittsburgh Molecular Library Screening Center, 2008)
Among all 220,000 compounds or so, about 1,000 (0.45%) were called active. This is one part of a sample in which actives are shown more often than they occur.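 Rule for the calls: active = plate z-score of nuclear minus cytoplasmic receptor signal below a set negative limit, without overly bright fluorescence or cell loss (cut at about -3.5 in these data, passing the limit was not always enough); inactive = the rest, inconclusive results apart.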

Assay: inhibitors of GR-EGFP nuclear translocation, primary screen, dynein cargo transport inhibitor project, imaging, high-content, 3617.4 mouse cells (AID 1381)
Details: stimulated with dexamethasone, 1 µM
Procedure, shortened: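 Also added – dexamethasone, 1.0 µM final · Buffer or medium – tet-free, stripped-serum medium · Schedule – induction 48 h, compound 1 h, agonist 30 min · Detection – formaldehyde fixation, Hoechst nuclear stain, 10x automated fluorescence imaging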

[1] = measured here: cell count per field, at 20 µM
[2] = measured here: cytoplasmic GR-EGFP intensity, at 20 µM, stronger effect = higher value
[3] = measured here: nuclear GR-EGFP intensity, at 20 µM, stronger effect = lower value
[4] = measured here: cell count per field, at 50 µM
[5] = measured here: cytoplasmic GR-EGFP intensity, at 50 µM, stronger effect = higher value
[6] = measured here: nuclear GR-EGFP intensity, at 50 µM, stronger effect = lower value

SMILES	z-score (at 20 µM, stronger effect = lower value)	z-score [1]	z-score [2]	z-score [3]	z-score (at 50 µM, stronger effect = lower value)	z-score [4]	z-score [5]	z-score [6]
CCOC(=O)C1=C(C)OC(N)=C(C#N)C1c1cncc(-c2ccc(F)cc2)c1 (stereo not given)	-3.9 (active)	-0.136	0.28	-1.42				
Cc1cccc(Oc2c([N+](=O)[O-])c(=O)n(C)c3ccccc23)c1	-4.31 (active)	0.72	0.943	-2.29				
COc1ccc(NC(=O)/C(Cl)=C(/Cl)S(=O)Cc2ccc(C)cc2)cn1 (stereo not given)	-5.02 (inactive)	-1.31	4.96	-1.87				
Cc1cc(C)nc(S/C=C/C(=O)c2ccccc2)n1	-5.15 (active)	1.04	1.08	-2.68				
CCn1c(SCC(=O)Nc2nc(C)cs2)nnc1C(C)NC(=O)c1ccccc1 (stereo not given)	0.931 (inactive)	-0.274	-0.247	-0.608				
CCCSC(=S)NC1CCS(=O)(=O)C1 (stereo not given)	-1.85 (inactive)	0.977	-0.0684	-0.34				
O=C(Nc1ccc(Cl)cc1)c1ccsn1	1.02 (inactive)	-1.19	-0.158	1.14				
Nc1ccccc1Sc1ccc(C(F)(F)F)cc1[N+](=O)[O-]	-0.595 (inactive)	0.488	-0.213	-0.319				
Cc1ccc(CN2CCN(Cc3ccc(OCCO)cc3)CC2CCO)o1 (stereo not given)	0.361 (inactive)	0.953	-0.289	-0.03				
Cc1ccc(O)c(CCc2ccccc2)n1	0.491 (inactive)	-0.946	-0.202	0.586				
O=C(CCl)Nc1ccc(Sc2ccc(NC(=O)CCl)cc2)cc1	-2.59 (inactive)	0.102	0.25	-1.01				
CC1CCN(C(=O)c2ccc(CSc3ccc(Cl)cc3)cc2)CC1	-0.555 (inactive)	0.71	-0.258	-0.29				
O=Cc1cn(Cc2ccccc2)nc1-c1cccnc1	-0.988 (inactive)	0.721	-0.215	-0.566				
CC1CCN(C(=O)c2ccc(S(=O)(=O)Cc3cc(F)ccc3F)c([N+](=O)[O-])c2)CC1	-3.71 (active)	-1.15	0.395	-2.24				
Cc1nc(-c2ccccc2)sc1C(=O)/C=C/c1ccccc1	-2.15 (inactive)	0.685	-0.0664	-0.902				
S=c1[nH]nc(-c2cccnc2)n1/N=C/C(Cl)=C\c1ccccc1	-0.315 (inactive)	-1.55	0.22	0.116				
O=C(Nc1cccc([N+](=O)[O-])c1)Nc1ccc(Cl)cn1	0.686 (inactive)	-0.334	-0.0491	0.778				
O=C(NCC1CCCO1)c1cc(-c2ccccc2)nc2ccccc12 (stereo not given)	0.068 (inactive)	0.631	-0.236	0.0806				

SMILES	z-score (at 20 µM, stronger effect = lower value)	z-score [1]	z-score [2]	z-score [3]	z-score (at 50 µM, stronger effect = lower value)	z-score [4]	z-score [5]	z-score [6]
Cc1cc(-c2n[nH]c(=S)n2/N=C/C(Br)=C/c2ccccc2)n[nH]1	-4.43 (active)	-1.17	0.939	-2.57				
Cc1ccc(NC(=O)c2cc(-c3ccc(C)o3)nc3ccccc23)nc1					-3.31 (inactive)	-0.441	0.617	-1.89
Clc1ccc(CN2CCN(/N=C/c3cccnc3)CC2)cc1	-0.266 (inactive)	0.201	-0.295	-0.167				
Cc1cc(=O)oc2c1c(C)nn2-c1ccc(Cl)cc1	-0.357 (inactive)	1.43	-0.242	-0.696				
CC(C)(C)c1cc(NC(=O)NN2CCOCC2)nn1-c1c(Cl)cc(Cl)cc1Cl	0.305 (inactive)	0.973	-0.287	-0.0782				
COc1cc(CO)c(C2(CO)CCCC2)cc1OC	0.000321 (inactive)	-0.54	-0.145	0.499				
COC(=O)[C@@H]1CC[C@H](C)[C@@H](c2ccc(C)cc2)N1C(=O)c1ccc(/C=N/O[C@H](C)c2cn([C@@H]3COC[C@H]3O)nn2)cc1	0.697 (inactive)	0.326	-0.241	0.639				
CCN(CC)Cc1csc2ccc(Br)cc12	-0.627 (inactive)	1.15	-0.13	0.249				
O=C(Nc1ccccc1)c1nnsc1S(=O)(=O)c1ccc(Cl)cc1	-5.03 (active)	0.905	0.759	-1.85				
O=S1(=O)CC/C(=N\Nc2ccc(F)cc2)c2ccsc21	-0.204 (inactive)	-0.257	-0.126	-0.15				
CCOc1ccc(C(C)=O)cc1CSc1nnc(-c2ccncc2)n1CCOC	0.185 (inactive)	0.406	-0.242	0.523				
COc1ccc(CS(=O)/C(Cl)=C(/Cl)C(=O)Nc2ccc(OC)nc2)cc1 (stereo not given)	-5.17 (active)	0.13	3.61	-2.19				
CC(=O)c1ccc(-c2nnc(CCC(=O)N(C)Cc3cnc4ccccn34)o2)s1	-0.0124 (inactive)	-0.441	-0.212	0.00751				
CC(Nc1ccccc1)c1cccnc1 (stereo not given)	-0.716 (inactive)	0.0401	-0.305	-0.598				
O=C(NCc1ccccc1)c1ccc(CNc2c(N3CCCC3)c(=O)c2=O)cc1	1.94 (inactive)	-1.79	-0.175	1.39				
CCc1ccc(/C=N/NC(=O)c2ccc(OC3CCCC3)cc2)s1					-0.285 (inactive)	0.0349	-0.199	-0.114
COc1ccc2c(c1)cc1n2CCN=C1NN	1.67 (inactive)	-0.465	-0.0728	0.848				
